Test results: PMC5481844 (Biomedical chromatography : BMC, 2015)
Like-named read-outs stand apart in the source and are kept apart here.

Experiments:
[1] = acid hydrolysis also observed; ref Stariat et al., 2009; cited from earlier work
human serum albumin = human serum albumin (Homo sapiens, UniProt P02768); experiment: binding to human serum albumin solution by ultrafiltration; type: in vitro ADME; conditions: human serum albumin (4%) in PBS, 500 ng/mL, n = 3
Summary of the method: (§1)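 Test compound was spiked to a final 500 ng/mL into 4% human serum albumin or 0.1% human α1-acid glycoprotein in PBS. Samples were incubated 1 h at 37 °C, then ultrafiltered through a 30 kDa cutoff device for 20 min at 13,000 g. Total and filtrate concentrations were measured by LC-MS/MS. %bound = 100×(Ctotal−Cfree)/Ctotal, with the filtrate corrected for membrane adsorption using recovery from water. n = 3.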

human plasma proteins [2] = experiment: plasma binding by ultracentrifugation; type: in vitro ADME; conditions: 500 ng/mL, n = 3
Summary of the method: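 Pooled human plasma was spiked with test compound in DMSO (final 500 ng/mL) and incubated 1 h at 37 °C. It was then spun at 50,000 rpm in a fixed-angle rotor for 10 h at 20 °C. The supernatant gave free and whole plasma gave total concentration, both by LC-MS/MS. %bound = 100×(Ctotal−Cfree)/Ctotal. n = 3.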

stability in plasma = type: in vitro ADME, human; conditions: for Measured concentration: n = 3
Summary of the method: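 Human plasma was spiked at 100 and 500 ng/mL and kept at room temperature or on ice for up to 24 h; percent remaining was taken versus freshly prepared samples. For quantitation, 50 µL plasma plus internal standard and EDTA underwent acetonitrile precipitation and centrifugation, then LC-MS/MS in SRM mode. Calibration spanned 3.9–500 ng/mL, fitted with 1/concentration weighting.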

human plasma proteins [3] = experiment: plasma binding by ultrafiltration; type: in vitro ADME
Summary of the method: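 Pooled human plasma was spiked with test compound in DMSO to a final 500 ng/mL; preliminary runs also used 31.25 and 3.9 ng/mL. After 1 h at 37 °C, plasma was ultrafiltered (30 kDa cutoff, 20 min, 13,000 g). Total plasma and ultrafiltrate levels were measured by LC-MS/MS. %bound = 100×(Ctotal−Cfree)/Ctotal, corrected for membrane adsorption via recovery from water. n = 3.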

[4] = stability in different solvents; type: physicochemical
Summary of the method: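 Remaining amount was quantified by LC-MS/MS: C18 gradient with 0.1% formic acid, positive ESI, SRM m/z 235.2/178.0, 2-amino-6-bromobenzothiazole internal standard.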

[5] = system: human α1-acid glycoprotein; experiment: binding to human α1-acid glycoprotein solution by ultrafiltration; type: in vitro ADME; conditions: human α1-acid glycoprotein (0.1%) in PBS, 500 ng/mL, n = 3
Summary of the method: as §1

[6] = human plasma, long term (30 days at −80 °C), nominal 3.9 ng/mL
[7] = human plasma, long term (30 days at −80 °C), nominal 31.3 ng/mL
[8] = human plasma, long term (30 days at −80 °C), nominal 500.0 ng/mL
[9] = human plasma, short-term (2 h on ice), nominal 31.3 ng/mL
[10] = human plasma, short-term (2 h on ice), nominal 500.0 ng/mL
[11] = human plasma, three freeze–thaw cycles, nominal 3.9 ng/mL
[12] = human plasma, three freeze–thaw cycles, nominal 500.0 ng/mL
[13] = processed human plasma samples, autosampler for 24 h, nominal 3.9 ng/mL
[14] = processed human plasma samples, autosampler for 24 h, nominal 31.3 ng/mL
[15] = processed human plasma samples, autosampler for 24 h, nominal 500.0 ng/mL

Sequence of human serum albumin (P02768 25-609): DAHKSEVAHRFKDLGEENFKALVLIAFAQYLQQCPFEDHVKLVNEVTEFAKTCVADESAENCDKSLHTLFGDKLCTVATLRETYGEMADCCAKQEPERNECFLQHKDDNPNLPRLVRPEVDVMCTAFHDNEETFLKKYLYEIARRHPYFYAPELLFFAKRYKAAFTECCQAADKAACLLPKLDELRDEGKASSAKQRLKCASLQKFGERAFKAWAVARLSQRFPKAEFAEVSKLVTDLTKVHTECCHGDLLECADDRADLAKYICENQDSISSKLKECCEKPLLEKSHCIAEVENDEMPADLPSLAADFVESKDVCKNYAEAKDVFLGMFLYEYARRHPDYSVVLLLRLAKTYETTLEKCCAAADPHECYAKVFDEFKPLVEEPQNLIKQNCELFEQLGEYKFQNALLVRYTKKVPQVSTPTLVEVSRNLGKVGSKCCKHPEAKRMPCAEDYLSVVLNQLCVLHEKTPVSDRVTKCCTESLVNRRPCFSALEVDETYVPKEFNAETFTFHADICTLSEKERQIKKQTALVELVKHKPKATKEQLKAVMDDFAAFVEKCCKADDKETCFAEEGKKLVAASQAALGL

For CN(C)C(=S)NN=C(c1ccccn1)c1ccccn1 [Dp44mT, di-2-pyridylketone-4,4-dimethyl-3-thiosemicarbazone], the “stability in acidic buffer” value [1] is given as “also observed”.

In the case of CC(=NNC(=S)N1CCC1)c1ccccn1 [ZMC1, azetidinecarbothioic acid, [1-(2-pyridinyl)ethylidene] hydrazide], the “Percentage of bound drug by ultrafiltration” value (human serum albumin) is reported as 98.4, the “Percentage of bound drug by ultracentifugation” value (human plasma proteins [2]) is reported as 97.5 and the degraded in plasma (stability in plasma; 100 ng/mL, room temperature, over 24 h, vs freshly prepared samples) is reported as > 40%. The stability in plasma (stability in plasma; 500 ng/mL, room temperature, up to 24 h) was “stable”, the Bias (stability in plasma; [6]) was −0.01% and the Measured concentration (stability in plasma; [6]) was 3.9 ng/mL. For the same compound, the Bias (stability in plasma; [7]) was −2.9%, the Measured concentration (stability in plasma; [7]) was 30.3 ng/mL and the Bias (stability in plasma; [8]) was 3.2%. For the same compound, the Measured concentration (stability in plasma; [8]) was 516.4 ng/mL, the Bias (stability in plasma; human plasma, short-term (2 h on ice), nominal 3.9 ng/mL) was −0.4% and the Bias (stability in plasma; [9]) was −7.0%. For the same compound, the Measured concentration (stability in plasma; [9]) was 29.0 ng/mL, the Bias (stability in plasma; [10]) was −1.3% and the Measured concentration (stability in plasma; [10]) was 493.9 ng/mL. For the same compound, the Bias (stability in plasma; [11]) was 4.8%, the Measured concentration (stability in plasma; [11]) was 4.1 ng/mL and the Bias (stability in plasma; human plasma, three freeze–thaw cycles, nominal 31.3 ng/mL) was −10.4%. The Bias (stability in plasma; [12]) was 10.6%, the Measured concentration (stability in plasma; [12]) was 553.1 ng/mL and the Bias (stability in plasma; [13]) was 4.0%. The Measured concentration (stability in plasma; [13]) was 4.1 ng/mL, the Bias (stability in plasma; [14]) was 13.0% and the Measured concentration (stability in plasma; [14]) was 35.4 ng/mL. For the same compound, the Bias (stability in plasma; [15]) was 10.0%, the Measured concentration (stability in plasma; [15]) was 550.7 ng/mL and the “stability of plasma samples under storage conditions” value (stability in plasma; −80 °C for 1 month, 4 °C for 2 h, three freeze–thaw cycles, 24 h in autosampler) was “stable”. For the same compound, the “Percentage of bound drug by ultrafiltration” value (human plasma proteins [3]; human plasma, 500 ng/mL, n = 3) was 98.8, the “concentration of free ZMC1 in ultrafiltrate or ultracentrifugation supernatant” value (human plasma proteins [3]; plasma spiked at 31.25 and 3.9 ng/mL) was “below the detection limit” and the “stability in acidic buffer” value ([4]; 0.1 M HCl, 500 ng/mL, hydrolysis of thiosemicarbazone bond) was “quickly degraded”. For the same compound, the “stability in PBS” value ([4]; PBS pH 7.2, 500 ng/mL, 24 h at 4 °C, 37 °C and room temperature) was “stable without degradation”, the “stability in solvent acetonitrile” value ([4]; acetonitrile–water 80:20 v/v, 500 ng/mL, 24 h at 4 °C, 37 °C and room temperature) was “stable without degradation” and the “stability in neutral buffer” value ([4]; preliminary stability studies) was “good stability”. For the same compound, the “Percentage of bound drug by ultrafiltration” value [5] was 34.9.
